From ChEMBL document CHEMBL1123217, “Molecular design toward biologically significant compounds based on platelet activating factor: a highly selective agonist as a potential antihypertensive agent” (1986)

Tests used:
Rattus norvegicus [1] = assay: Antihypertensive activity using C16-PAF in rat at a doses ranging from 1-10 nmol/kg iv; assay type: functional
How it was run: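 Male Wistar rats (350-430 g, 3-6 per group) under sodium pentobarbital anesthesia (60 mg/kg). Arterial pressure was recorded through a femoral artery catheter. Doses were given iv through a vena cava catheter once readings were stable. Pressure and heart rate were followed every 5 min for 40 min. Falls were expressed relative to C16-PAF given at 1-10 nmol/kg iv.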

Oryctolagus cuniculus = species on record: Oryctolagus cuniculus; assay: Relative activity against platelet aggregation in [14C]5-HT preloaded rabbit platelet for 2 mins; assay type: functional
How it was run: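 Rabbit platelets preloaded with [14C]serotonin were incubated with a range of analogue amounts for 2 min at 20 °C, and [14C]serotonin release was measured. Activity was expressed relative to the ED50 of C16-PAF.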

[2] = Ratio of antihypertension to platelet activation
Rattus norvegicus [3] = assay: Hypotensive activity in spontaneously hypertensive rat expressed as decrease in systolic BP at 1 mg/kg, po; assay type: functional
How it was run: (§1)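 Male SHR aged 18-20 weeks, fasted 24 h with free access to water, dosed orally. Systolic pressure was measured indirectly by tail cuff, with heart rate recorded at the same time. The fall in mmHg was read 3 h after dosing, with 4-5 animals per dose, reported as mean ±.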

Rattus norvegicus [4] = assay: Hypotensive activity in spontaneously hypertensive rat expressed as decrease in systolic BP at 0.1 mg/kg, po; assay type: functional; how it was run: as §1
Rattus norvegicus [5] = assay: Hypotensive activity in spontaneously hypertensive rat expressed as decrease in systolic BP at 3 mg/kg, po; assay type: functional
How it was run: (§2)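 Male SHR (18-20 weeks old), food withdrawn 24 h beforehand with free access to water; compound given orally; systolic blood pressure in the tail artery read indirectly by tail-cuff, heart rate recorded simultaneously; decrease in systolic pressure (mmHg) taken 3 h after dosing; n = 4-5 animals per dose.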

Rattus norvegicus [6] = assay: Hypotensive activity in spontaneously hypertensive rat expressed as decrease in systolic BP at 25 mg/kg, po; assay type: functional; how it was run: as §2
Rattus norvegicus [7] = assay: Hypotensive activity in spontaneously hypertensive rat expressed as decrease in systolic BP at 0.3mg/kg, po; assay type: functional; how it was run: as §2

SMILES	Relative activity (Rattus norvegicus [1])	Relative activity (Oryctolagus cuniculus)	Ratio [2]	other results
CCCCCCCCCCCCCCCCOCC(C)(COP(=O)([O-])OCC[N+](C)(C)C)OC(C)=O (stereo unspecified)	0.0001	–	–	–
CCCCCCCCCCCCCCCCOCC(OC(C)=O)C(C)OP(=O)([O-])OCC[N+](C)(C)C (single isomer, unassigned)	0.001	0.00055	1.82	–
CCCCCCCCCCCCCCCCOC(C)C(COP(=O)([O-])OCC[N+](C)(C)C)OC(C)=O (single isomer, unassigned; enantiomer 2)	0.0002	–	–	–
CCCCCCCCCCCCCCCCOC(C)C(COP(=O)([O-])OCC[N+](C)(C)C)OC(C)=O (single isomer, unassigned; enantiomer 3)	0.0001	0.00056	0.18	–
CCCCCCCCCCCCCCCCOCC(OC(C)=O)C(C)OP(=O)([O-])OCC[N+](C)(C)C (stereo in doubt)	0.0002	–	–	–
CCCCCCCCCCCCCCCCOC(C)C(COP(=O)([O-])OCC[N+](C)(C)C)OC(C)=O (stereo in doubt; 2)	0.059	0.0087	6.78	Decrease (Rattus norvegicus [3]): 69 mmHg; Decrease (Rattus norvegicus [4]): 35 mmHg
CCCCCCCCCCCCCCCCOC(C)C(COP(=O)([O-])OCC[N+](C)(C)C)OC(C)=O (stereo in doubt; 3)	0.00033	–	–	–
CCCCCCCCCCCCCCCCOCC(OC(C)=O)C(C)OP(=O)([O-])OCC[N+](C)(C)C (stereo in doubt; 5)	0.002	–	3.64	–
CCCCCCCCCCCCCCCCOCC(OC(C)=O)C(C)OP(=O)([O-])OCC[N+](C)(C)C (stereo in doubt; 6)	0.0014	0.00089	1.57	–
CCCCCCCCCCCCCCCCOCC(COP(=O)([O-])OCC[N+](C)(C)C)OC(C)=O (stereo unspecified) [PLATELET ACTIVATING FACTOR]	1	1	1	Decrease (Rattus norvegicus [5]): 5 mmHg; Decrease (Rattus norvegicus [6]): 53 mmHg; Decrease (Rattus norvegicus [7]): 4 mmHg
